Data reported in ChEMBL document CHEMBL3600378 (J Med Chem, 2015).
pEC50: −log10 of the molar value. Active and inactive are the calls of the source. No cut-off for these calls is given here.

Columns and labels:
[1] = biological target: T1, Beta-3 adrenergic receptor (Homo sapiens, UniProt P13945); test: Agonist activity at human recombinant beta3-adrenergic receptor expressed in CHO cells assessed as increase of cAMP level after 30 mins; assay type: functional, cell-based
Target sequence in this assay (P13945 whole entry): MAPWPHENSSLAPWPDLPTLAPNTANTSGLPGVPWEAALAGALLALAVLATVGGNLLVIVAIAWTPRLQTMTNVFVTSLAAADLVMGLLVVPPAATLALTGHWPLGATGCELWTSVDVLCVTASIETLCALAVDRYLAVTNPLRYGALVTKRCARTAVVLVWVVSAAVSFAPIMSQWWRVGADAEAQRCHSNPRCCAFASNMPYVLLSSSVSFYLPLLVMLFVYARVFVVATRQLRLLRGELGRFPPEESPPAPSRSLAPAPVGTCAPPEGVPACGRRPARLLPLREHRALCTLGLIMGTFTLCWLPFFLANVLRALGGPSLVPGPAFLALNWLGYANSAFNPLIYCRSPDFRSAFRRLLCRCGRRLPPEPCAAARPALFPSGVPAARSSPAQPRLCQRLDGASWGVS

[2] = biological target: T1, Beta-3 adrenergic receptor; test: Intrinsic activity at human beta3-adrenergic receptor expressed in CHO cells assessed as increase of cAMP level after 30 mins relative to isoproterenol; assay type: functional, cell-based
In short: (§1)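 Stably transfected CHO cells expressing human β1, β2 or β3 or marmoset β3 receptor were grown in Ham's F-12 with 10% FBS and geneticin, seeded at 2×10⁴ cells/well and grown about 20 h. Cells spent 15 min serum-free, then 30 min with compound in medium containing HEPES and isobutylmethylxanthine. Lysate cAMP was measured by kit. […] EC50 is the half-maximal concentration for each compound.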
Target sequence in this assay (P13945 whole entry, looked up): as the sequence (P13945 whole entry) above

[3] = biological target: Beta-1 adrenergic receptor (Homo sapiens, UniProt P08588); test: Agonist activity at human beta1-adrenergic receptor expressed in CHO cells assessed as increase of cAMP level after 30 mins; assay type: functional, cell-based; in short: as §1
[4] = biological target: Beta-2 adrenergic receptor (Homo sapiens, UniProt P07550); test: Agonist activity at human beta2-adrenergic receptor expressed in CHO cells assessed as increase of cAMP level after 30 mins; assay type: functional, cell-based; in short: as §1
[5] = biological target: T2, Alpha-1A adrenergic receptor (Homo sapiens, UniProt P35348); test: Agonist activity at human alpha1A-adrenergic receptor expressed in HEK293 cells assessed as calcium flux by fluorescence assay; assay type: functional, cell-based
T2 sequence (P35348 whole entry): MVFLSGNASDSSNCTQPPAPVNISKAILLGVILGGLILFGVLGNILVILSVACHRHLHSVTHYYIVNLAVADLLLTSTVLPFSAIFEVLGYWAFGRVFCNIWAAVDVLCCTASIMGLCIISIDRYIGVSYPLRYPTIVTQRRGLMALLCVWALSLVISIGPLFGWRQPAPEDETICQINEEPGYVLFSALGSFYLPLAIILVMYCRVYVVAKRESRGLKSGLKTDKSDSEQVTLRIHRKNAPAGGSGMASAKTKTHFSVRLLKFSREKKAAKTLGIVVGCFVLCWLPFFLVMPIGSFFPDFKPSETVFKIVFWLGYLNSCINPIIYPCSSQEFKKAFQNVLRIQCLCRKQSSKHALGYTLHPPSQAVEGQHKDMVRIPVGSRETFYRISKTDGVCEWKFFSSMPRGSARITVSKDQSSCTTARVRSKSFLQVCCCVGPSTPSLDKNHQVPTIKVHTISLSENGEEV

[6] = biological target: T3, Alpha-1A adrenergic receptor (Homo sapiens) (UniProt P35348); test: Intrinsic activity at human alpha1A-adrenergic receptor expressed in HEK293 cells assessed as calcium flux by fluorescence assay relative to norepinephrine; assay type: functional, cell-based
T3 sequence (whole entry): T2 sequence (P35348 whole entry)

Homo sapiens = organism: Homo sapiens; test: Selectivity ratio of EC50 for human alpha1A-adrenergic receptor to EC50 for human beta3-adrenergic receptor
Rattus norvegicus [7] = test: Cardiotoxicity in anesthetized Sprague-Dawley rat assessed as increase in heart rate at 3 mg/kg, iv measured for 30 mins relative to control; assay type: toxicity, organism-based; details: in vivo, 0.5 h
In short: (§2)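 Male Sprague-Dawley rats (200-300 g) were anesthetized with sodium pentobarbital (50 mg/kg i.p. plus 25 mg/kg s.c.). The compound was injected via the cannulated left femoral vein once BP and HR were stable, and HR and MBP were recorded for 30 min. Results are the maximum % increase or decrease from baseline, as mean ± SEM. Where given, silodosin (0.01 mg/kg iv) preceded the compound.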

Rattus norvegicus [8] = test: Cardiotoxicity in anesthetized Sprague-Dawley rat assessed as decrease in heart rate at 3 mg/kg, iv measured for 30 mins relative to control; assay type: toxicity, organism-based; parameters: scale not given: the % may be the effect or the level left; details: in vivo, 0.5 h; in short: as §2
Rattus norvegicus [9] = test: Cardiotoxicity in anesthetized Sprague-Dawley rat assessed as increase in mean blood pressure at 3 mg/kg, iv measured for 30 mins relative to control; assay type: toxicity, organism-based; details: in vivo, 0.5 h; in short: as §2
Rattus norvegicus [10] = test: Cardiotoxicity in anesthetized Sprague-Dawley rat assessed as decrease in mean blood pressure at 3 mg/kg, iv measured for 30 mins relative to control; assay type: toxicity, organism-based; parameters: scale not given: the % may be the effect or the level left; details: in vivo, 0.5 h; in short: as §2
[11] = biological target: Beta-3 adrenergic receptor (Rattus norvegicus, UniProt P26255); test: Agonist activity at rat beta3-adrenergic receptor
[12] = biological target: Beta-3 adrenergic receptor (Rattus norvegicus) (UniProt P26255); test: Intrinsic activity at rat beta3-adrenergic receptor relative to isoproterenol
[13] = Agonist activity at marmoset beta3-adrenergic receptor; parameters: species or system Callithrix jacchus; in short: as §1
Callithrix jacchus [14] = organism: Callithrix jacchus; test: Agonist activity at marmoset beta3-adrenergic receptor relative to isoproterenol; in short: as §1
Callithrix jacchus [15] = organism: Callithrix jacchus; test: Agonist activity at beta3-adrenergic receptor in isolated marmoset urinary bladder smooth muscle assessed as reduction of KCl-induced muscle contraction; assay type: tissue-based
In short: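 Marmosets anesthetized with ketamine hydrochloride (15 mg/kg, i.m.) and exsanguinated. Bladder body strips (about 10-15 mm × 2-5 mm) were held in Krebs-Henseleit gassed with 95% O2/5% CO2 at 37 °C under 1 g resting tension and equilibrated over 30 min. Tension was recorded isometrically. After the top concentration, papaverine (final 10⁻⁴ mol/L) set each strip's maximum relaxation.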

Sequence of Beta-1 adrenergic receptor (P08588 whole entry): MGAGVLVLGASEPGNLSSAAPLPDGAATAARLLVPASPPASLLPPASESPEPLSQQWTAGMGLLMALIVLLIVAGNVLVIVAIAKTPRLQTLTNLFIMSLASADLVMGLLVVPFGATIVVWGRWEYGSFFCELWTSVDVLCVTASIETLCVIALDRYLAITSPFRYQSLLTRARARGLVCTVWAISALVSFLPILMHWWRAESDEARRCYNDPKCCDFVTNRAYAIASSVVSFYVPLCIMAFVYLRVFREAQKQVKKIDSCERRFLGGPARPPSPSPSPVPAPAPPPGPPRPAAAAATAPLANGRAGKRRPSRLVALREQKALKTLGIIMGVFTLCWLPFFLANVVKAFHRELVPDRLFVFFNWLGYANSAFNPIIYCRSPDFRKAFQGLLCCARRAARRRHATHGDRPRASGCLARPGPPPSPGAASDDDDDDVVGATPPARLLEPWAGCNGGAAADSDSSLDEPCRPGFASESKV
Sequence of Beta-2 adrenergic receptor (P07550 whole entry): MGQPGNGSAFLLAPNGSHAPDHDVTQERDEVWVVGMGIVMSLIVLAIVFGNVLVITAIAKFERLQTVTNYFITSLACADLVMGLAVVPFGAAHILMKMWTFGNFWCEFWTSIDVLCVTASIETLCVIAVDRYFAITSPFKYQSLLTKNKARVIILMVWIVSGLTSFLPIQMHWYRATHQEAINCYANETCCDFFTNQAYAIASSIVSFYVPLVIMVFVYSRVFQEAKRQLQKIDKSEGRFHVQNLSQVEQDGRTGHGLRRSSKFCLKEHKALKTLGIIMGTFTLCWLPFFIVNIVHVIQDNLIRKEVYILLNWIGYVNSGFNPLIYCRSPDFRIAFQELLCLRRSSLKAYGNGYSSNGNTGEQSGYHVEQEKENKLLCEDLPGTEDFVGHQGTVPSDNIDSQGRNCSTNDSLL
Sequence of Beta-3 adrenergic receptor (Rattus norvegicus) (P26255 whole entry): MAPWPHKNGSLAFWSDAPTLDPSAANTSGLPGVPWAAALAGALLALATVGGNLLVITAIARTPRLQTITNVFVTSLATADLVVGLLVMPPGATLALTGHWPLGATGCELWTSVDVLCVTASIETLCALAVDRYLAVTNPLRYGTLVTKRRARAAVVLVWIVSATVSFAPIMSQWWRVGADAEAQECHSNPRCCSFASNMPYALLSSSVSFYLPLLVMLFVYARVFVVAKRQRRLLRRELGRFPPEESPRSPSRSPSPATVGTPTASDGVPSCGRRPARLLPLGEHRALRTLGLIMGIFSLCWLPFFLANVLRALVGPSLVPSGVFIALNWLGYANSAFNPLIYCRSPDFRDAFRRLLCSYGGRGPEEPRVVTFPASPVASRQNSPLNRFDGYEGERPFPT
Sequence of Beta-3 adrenergic receptor (Rattus norvegicus, UniProt P26255) (P26255 whole entry): as above

SMILES | pEC50 [1] | Intrinsic activity [2] | pEC50 [3] | pEC50 [4] | pEC50 [5] | Intrinsic activity [6] | Ratio EC50 (Homo sapiens) | Activity (Rattus norvegicus [7]) | Activity (Rattus norvegicus [8]) | Activity (Rattus norvegicus [9]) | Activity (Rattus norvegicus [10]) | pEC50 [11] | Intrinsic activity [12] | pEC50 [13] | Intrinsic activity (Callithrix jacchus [14]) | Activity (Callithrix jacchus [15])
CS(=O)(=O)Nc1cccc([C@@H](O)CNCCOc2ccc3c(C4CC4)n[nH]c3c2)c1 | 7.77 | 72% | < 5.00 | < 5.00 | 5.81 | 19% | 91 | 5.7% | 3.3% | 2.7% | 11% |  |  |  |  | 
CCOc1n[nH]c2cc(OCCNC[C@H](O)c3cccc(NS(C)(=O)=O)c3)ccc12 | 7.15 | 69% |  |  | 6.56 | 59% | 3.9 |  |  |  |  |  |  |  |  | 
CS(=O)(=O)Nc1cccc([C@@H](O)CNCCOc2ccc3c(C4CCC4)n[nH]c3c2)c1 | 7.18 | 68% |  |  | < 5.00 | 4% | > 151 |  |  |  |  |  |  |  |  | 
CC(C)(C)c1n[nH]c2cc(OCCNC[C@H](O)c3cccc(NS(C)(=O)=O)c3)ccc12 | 6.47 | 62% |  |  | < 5.00 | 19% | > 30 |  |  |  |  |  |  |  |  | 
CCc1n[nH]c2cc(OCCNC[C@H](O)c3cccc(NS(C)(=O)=O)c3)ccc12 | 7.85 | 78% | < 5.00 | < 5.00 |  | 31% | 61 | 9.6% | 1.6% | 3.1% | 10.8% |  |  |  |  | 
CC(C)c1n[nH]c2cc(OCCNC[C@H](O)c3cccc(NS(C)(=O)=O)c3)ccc12 | 7.89 | 69% | < 5.00 | < 5.00 | < 5.00 | 9.1% | > 769 | 3.3% | 1.8% | 4.7% | 7.6% | 6.27 | 95% | 7.82 | 75% | Active
CS(=O)(=O)Nc1cccc([C@@H](O)CNCCOc2ccc3c(CO)n[nH]c3c2)c1 | 6.95 |  |  |  | 7.48 |  |  |  |  |  |  |  |  |  |  | 
CS(=O)(=O)Nc1cccc([C@@H](O)CNCCOc2ccc3c(Cl)n[nH]c3c2)c1 | 7.37 | 89% |  |  | 7.21 | 91% | 1.4 |  |  |  |  |  |  |  |  | 
CS(=O)(=O)Nc1cccc([C@@H](O)CNCCOc2ccc3c(C(F)(F)F)n[nH]c3c2)c1 | 7.19 | 86% |  |  | 6.09 | 31% | 13 |  |  |  |  |  |  |  |  | 
COc1n[nH]c2cc(OCCNC[C@H](O)c3cccc(NS(C)(=O)=O)c3)ccc12 | 7.40 | 70% |  |  | 6.60 | 60% | 6.3 |  |  |  |  |  |  |  |  | 
CS(=O)(=O)Nc1cccc([C@@H](O)CNCCOc2ccc3c(-c4ccccc4)n[nH]c3c2)c1 | < 5.00 | 29% |  |  | < 5.00 | 6% |  |  |  |  |  |  |  |  |  | 
Nc1nc(CC(=O)Nc2ccc(CCNC[C@H](O)c3ccccc3)cc2)cs1 [MIRABEGRON] |  |  |  |  |  |  |  | 10% |  | 3.5% | 38.3% |  |  |  |  | 
